Compound activity from PubChem BioAssay.
The list is not random: actives were taken first. Their share in the collection is about 12%.
Lmaj promast: Leishmania major promastigote growth inhibition, primary screen | AID 1063, 2008 | 200,000 compounds, 9% hits | Leishmania major promastigotes, resazurin fluorescence viability | inhibition, % at 10 µM; in the data active = inhibition above about 50%;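 note: promastigotes grown with compound for 44 hours at 28 °C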
RAM network inh: inhibitors of the yeast RAM network, primary screen, dse1pr::URA3 reporter, 5-FOA selection; S. cerevisiae dse1pr::URA3 reporter, 5-FOA growth OD615, 2 d; analog-sensitive cbk1-as2 kinase mutant strain; inhibition, % at 50 µM; 190,000 compounds, 1.8% hits; AID 868, 2007;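 active = inhibition above a set limit, 3 SD over mean compound inhibition, cut at about 8.4% in these data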;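 note: inhibition rescues growth on 5-FOA so higher OD means more RAM inhibition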
ABCG2 block: ABCG2 efflux pump inhibitors, primary screen, multiplex with ABCB1, IgMXP3 cells, flow cytometry. Broad substrate specificity ATP-binding cassette transporter ABCG2 (Homo sapiens), Q9UNQ0. JC-1 efflux. inhibition, % at 6.6 µM. 190,000 compounds, 0.1% hits. AID 1325, 2008;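 active = inhibition above 80%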
Target sequence (Q9UNQ0 whole entry, looked up): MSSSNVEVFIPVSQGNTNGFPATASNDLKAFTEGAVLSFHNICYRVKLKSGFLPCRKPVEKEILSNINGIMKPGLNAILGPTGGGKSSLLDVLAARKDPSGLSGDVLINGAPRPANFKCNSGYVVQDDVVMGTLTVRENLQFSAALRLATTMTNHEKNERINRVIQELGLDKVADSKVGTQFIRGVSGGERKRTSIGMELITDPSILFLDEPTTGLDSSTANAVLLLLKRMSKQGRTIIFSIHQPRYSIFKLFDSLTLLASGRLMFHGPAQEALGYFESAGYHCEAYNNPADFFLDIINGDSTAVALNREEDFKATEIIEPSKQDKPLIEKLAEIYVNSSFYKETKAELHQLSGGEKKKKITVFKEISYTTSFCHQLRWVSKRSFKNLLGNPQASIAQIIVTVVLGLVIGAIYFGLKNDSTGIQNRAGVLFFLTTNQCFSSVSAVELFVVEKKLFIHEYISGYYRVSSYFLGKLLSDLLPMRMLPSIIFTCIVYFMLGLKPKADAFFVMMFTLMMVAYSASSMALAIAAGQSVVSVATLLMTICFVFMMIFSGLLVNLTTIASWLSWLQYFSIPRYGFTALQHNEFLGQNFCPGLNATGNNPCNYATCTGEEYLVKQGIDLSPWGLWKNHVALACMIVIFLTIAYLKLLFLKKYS
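Assay system – ABCG2 IgMXP3 and barcoded ABCB1 CCRF-Adr cell mix · Input – 3 million cells/mL in well · Reagent – JC-1 fluorescent substrate · Compound – single test compound dose, 6.6 µM final · Timing – 10 min exposure at 25 °C with rotation, no wash · Detection – flow cytometry of retained JC-1 fluorescence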
ABCB1 inh: ABCB1 efflux pump inhibitors, primary screen, cell-based, multiplex, flow cytometry, ABCG2 counter-screen | inhibition, % at 6.6 µM | 190,000 compounds, 0.067% hits | CCRF-Adr cells, JC-1 efflux; in the data active = inhibition above about 40%;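 note: higher value means more JC-1 retained so stronger ABCB1 efflux block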
WT yeast gro inh: growth inhibition of WT strain, primary screen, mitochondrial fusion inhibitor project, WT and mutant strains, chemical genetic | mitochondrial fusion phenotypic screen | inhibition, % at 10 µM | 190,000 compounds, 2.1% hits | AID 1362, 2008; in the data active = inhibition above about 58%; tested in S. cerevisiae
A number is an active result.

For COc1cccc(NC(=O)N2CCN(c3cccc(C)c3C)CC2)c1 the results were Lmaj promast 81, RAM network inh inactive, ABCG2 block inactive, ABCB1 inh inactive and WT yeast gro inh inactive.
N#CCSc1ccc(-c2nc3ccccc3[nH]2)cn1 was read as Lmaj promast inactive, RAM network inh inactive, ABCG2 block inactive, ABCB1 inh inactive and WT yeast gro inh inactive.
For O=S(=O)(Cc1ccccc1)N1CCN(C/C=C/c2ccccc2)CC1 the results were Lmaj promast 71, RAM network inh inactive, ABCG2 block inactive, ABCB1 inh inactive and WT yeast gro inh inactive.
`Cn1cnc([N+](=O)[O-])c1Oc1ccccc1` gave Lmaj promast inactive, RAM network inh inactive, ABCG2 block inactive, ABCB1 inh inactive and WT yeast gro inh inactive.
Screening COc1ccccc1OCCn1cc(/C=C(\C#N)C(=O)NCc2cccs2)c2ccccc21 returned Lmaj promast 94, RAM network inh inactive, ABCG2 block inactive, ABCB1 inh inactive and WT yeast gro inh inactive.
Screening Cc1cc(C)c2nc(N3CCC(C(=O)NCCCN4CCCCC4)CC3)sc2c1 returned Lmaj promast 97, RAM network inh inactive, ABCG2 block inactive, ABCB1 inh inactive and WT yeast gro inh inactive.
For CC(C)Cc1nnc(NC(=O)CCC(=O)NC2CCCc3ccccc32)s1 (configuration not stated) the results were Lmaj promast 96, RAM network inh inactive, ABCG2 block inactive, ABCB1 inh inactive and WT yeast gro inh inactive.
For COc1ccc(NC(=S)NC(NC(=O)c2ccc(Cl)cc2Cl)C(Cl)(Cl)Cl)c([N+](=O)[O-])c1 (configuration not stated) the results were Lmaj promast inactive, RAM network inh inactive, ABCG2 block inactive, ABCB1 inh inactive and WT yeast gro inh 68.
Screening CC(C)c1ccc(NC(=S)NCc2ccc3c(c2)OCO3)cc1 returned Lmaj promast inactive, RAM network inh inactive, ABCG2 block inactive, ABCB1 inh inactive and WT yeast gro inh 67.
Screening N=c1sccn1CC(=O)Nc1cccc(S(=O)(=O)N2CCCCCC2)c1 returned Lmaj promast inactive, RAM network inh inactive, ABCG2 block inactive, ABCB1 inh inactive and WT yeast gro inh inactive.
Cc1cc(Br)cc2c1NC(=O)C2(O)CC(=O)c1ccco1 (configuration not stated) was read as Lmaj promast inactive, RAM network inh inactive, ABCG2 block inactive, ABCB1 inh inactive and WT yeast gro inh inactive.
`Fc1ccccc1CN1CCCN(C(=S)Nc2cccc(Cl)c2)C1` gave Lmaj promast 86, RAM network inh inactive, ABCG2 block inactive, ABCB1 inh inactive and WT yeast gro inh inactive.
For CC(NC(=O)Cc1ccccc1[N+](=O)[O-])c1ccccc1 (configuration not stated) the results were Lmaj promast inactive, RAM network inh inactive, ABCG2 block inactive, ABCB1 inh inactive and WT yeast gro inh inactive.
`C(=N\N1CCN(C2c3ccccc3-c3ccccc32)CC1)/c1ccncc1` gave Lmaj promast inactive, RAM network inh inactive, ABCG2 block inactive, ABCB1 inh inactive and WT yeast gro inh 68.
`COc1cc(/C=N/n2nnnc2N)ccc1OCc1c(C)no[n+]1[O-]` gave Lmaj promast 54, RAM network inh inactive, ABCG2 block inactive, ABCB1 inh inactive and WT yeast gro inh inactive.
Screening CC(C)(CN1CCCCC1)NS(=O)(=O)c1ccc(Cl)cc1 returned Lmaj promast 90.1, RAM network inh inactive, ABCG2 block inactive, ABCB1 inh inactive and WT yeast gro inh inactive.
Cc1ccccc1/C=C\c1nc2ccccc2c(=O)n1Cc1ccccc1 was read as Lmaj promast 99, RAM network inh inactive, ABCG2 block inactive, ABCB1 inh inactive and WT yeast gro inh inactive.
`Cc1ccc(NC(=O)CNC(c2ccccc2)c2ccccc2)c(F)c1` gave Lmaj promast 71.2, RAM network inh inactive, ABCG2 block inactive, ABCB1 inh inactive and WT yeast gro inh inactive.
Cc1ccc(Cn2nc(C)c(NC(=O)CCCn3nc([N+](=O)[O-])c(Cl)c3C)c2C)cc1 was read as Lmaj promast inactive, RAM network inh inactive, ABCG2 block inactive, ABCB1 inh inactive and WT yeast gro inh inactive.
For O=C(COC(=O)c1ccc(O)cc1)NCC1CCCO1 (configuration not stated) the results were Lmaj promast inactive, RAM network inh inactive, ABCG2 block inactive, ABCB1 inh inactive and WT yeast gro inh inactive.
